Compound activity from PubChem BioAssay.
Compounds with a hit are over-represented: about 1.1% of the library has one in this group of screens.
LYPLA1 inh: counter-screen for PME1 inhibitors: inhibitors of human LYPLA1; O75608; recombinant LYPLA1, FP-Rh probe fluorescence polarization; inhibition, % at 5.9 µM; actives 0.16% (n = 320,000); AID 2174;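 active = inhibition above the mean of all tested compounds plus 3 SD, set per campaign, cut at about 14% in these data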;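 note: inhibitors block serine hydrolase probe labeling of LYPLA1 so polarization falls; 0% = enzyme with DMSO and 100% = wells lacking LYPLA1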
LYPLA2 counter: LYPLA2 (human) inhibition in PME1 counter-screen; inhibition, % at 5.9 µM; recombinant LYPLA2, FP-Rh probe fluorescence polarization; actives 0.38% (n = 320,000); O95372;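 active = inhibition above the screen-wide mean plus 3 SD, limit set per campaign, cut at about 26% in these data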;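 note: 0% = LYPLA2 with DMSO and 100% = wells lacking LYPLA2 enzyme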
procasp3 activ: activators of human procaspase-3. recombinant procaspase-3 D3A, Ac-DEVD-pNA absorbance 405 nm. actives 0.11% (n = 330,000). AID 463141. activation, % at 8.5 µM;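 active = activation above the mean of all tested compounds plus 3 SD, cut at about 21% in these data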;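 note: 0% = DMSO alone and 100% = DMSO wells spiked with extra 5 µM PC-3 D3A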
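System: Procaspase-3 D3A mutant. Medium: Zinc-free 300 mM NaCl, 50 mM HEPES, 0.01% Triton X-100. Schedule: 1 h preincubation plus 2 h reaction at 25 °C. Measured by: 405 nm absorbance of p-nitroaniline, reads at 0 and 120 min. Read-out: percent activation relative to control range.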
procasp7 counter: counter-screen: procaspase-7 (human) activation. P55210. recombinant procaspase-7, Ac-DEVD-pNA absorbance 405 nm; D23A/D198A/D206A triple mutant, cannot self-cleave; scale: DMSO 0, 5 µM enzyme 100. activation, % at 8.5 µM. actives 0.093% (n = 330,000). AID 463210;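 active = percent activation above the screen-wide mean plus 3 SD, cut at about 25% in these data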
Target sequence (P55210 whole entry D23A/D198A/D206A): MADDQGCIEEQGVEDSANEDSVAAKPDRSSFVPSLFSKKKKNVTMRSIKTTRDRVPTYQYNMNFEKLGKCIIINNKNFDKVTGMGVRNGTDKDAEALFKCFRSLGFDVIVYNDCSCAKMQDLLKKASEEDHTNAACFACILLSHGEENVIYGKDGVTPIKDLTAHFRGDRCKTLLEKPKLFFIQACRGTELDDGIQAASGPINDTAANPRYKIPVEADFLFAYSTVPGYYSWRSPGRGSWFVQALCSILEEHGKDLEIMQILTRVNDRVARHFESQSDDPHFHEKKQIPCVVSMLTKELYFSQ
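buffer or medium = Zinc-free HEPES/NaCl buffer, pH 7.4 | material = Procaspase-7 triple mutant (PC-7 D3A) | input = 2 µM procaspase-7 mutant as dispensed | signal = Epi-absorbance of released pNA at 405 nm, two timepoints | timing = 1 h preincubation, 2 h reaction | replicates = singlicate compound testing | evaluation = % activation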
PREPL inhibitor: inhibitors of human prolyl oligopeptidase-like enzyme PREPL; inhibition, % at 5.96 µM; Q4J6C6; actives 0.68% (n = 320,000); recombinant PREPL, fluorescence polarization activity-based probe; in the data active = inhibition above about 43%;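 note: 0% = enzyme with DMSO and 100% = wells lacking enzyme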
LYPLA1 conf: LYPLA1 (human) inhibition, confirmation counter-screen | recombinant LYPLA1, FP-Rh probe fluorescence polarization | shares compounds with LYPLA1 inh | inhibition, % at 5.9 µM | actives 69% (n = 480);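 active = mean inhibition across replicates above the hit cutoff set in the primary screen, cut at about 15% in these data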;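 note: loss of FP-Rh probe labeling of LYPLA1 seen as lower polarization; 0% = LYPLA1 with DMSO and 100% = wells lacking LYPLA1 enzyme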
LYPLA2 conf: LYPLA2 (human) inhibition, confirmation counter-screen. inhibition, % at 5.9 µM. shares compounds with LYPLA2 counter. recombinant LYPLA2, FP-Rh probe fluorescence polarization. actives 72% (n = 1,100);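 active = mean inhibition across replicates above the hit cutoff set in the primary screen, cut at about 26% in these data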;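 note: blocked labeling of the enzyme by serine hydrolase FP-Rh probe lowers polarization; 0% = enzyme with DMSO and 100% = wells lacking LYPLA2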
* hit, by the source's call.

Results for O=C(CSc1nnc(-c2ccc(F)cc2)n1CC1CCCO1)NCc1ccco1 (stereo not drawn) ?
LYPLA1 inh: 1; LYPLA2 counter: -1; procasp3 activ: 4; procasp7 counter: 5; PREPL inhibitor: 11

How did CCn1c(=O)cc(OCC(=O)NCCCN2CCC(C)CC2)c2ccccc21 do in these assays?
LYPLA1 inh: 2; LYPLA2 counter: 1; procasp3 activ: 6; procasp7 counter: 7; PREPL inhibitor: 10

How did COc1ccc(CN2CCN(Cc3cccc(Oc4ccccc4)c3)CC2)c(OC)c1OC do in these assays?
LYPLA1 inh: 21*; LYPLA2 counter: 26*; procasp3 activ: -2; procasp7 counter: -6; PREPL inhibitor: 6; LYPLA1 conf: 31*; LYPLA2 conf: 21

Results for NS(=O)(=O)c1ccc(CCNC(=O)c2cc([N+](=O)[O-])ccc2N2CCCCC2)cc1 ?
LYPLA1 inh: 78*; LYPLA2 counter: 30*; procasp3 activ: 0; procasp7 counter: -7; PREPL inhibitor: 9; LYPLA1 conf: 77*; LYPLA2 conf: 14

Results for O=C(CCCCCN1C(=O)c2ccccc2C1=O)Nc1ccc(S(=O)(=O)N2CCCCC2)cc1 ?
LYPLA1 inh: 26*; LYPLA2 counter: 42*; procasp3 activ: -4; procasp7 counter: 2; PREPL inhibitor: 8; LYPLA1 conf: 30*; LYPLA2 conf: 41*

Results for O=C(Cn1cnc2nc3n(c2c1=O)CCC3)NCc1ccccc1 ?
LYPLA1 inh: 0; LYPLA2 counter: 1; procasp3 activ: 7; procasp7 counter: -5; PREPL inhibitor: -2

What do the screens show for `CCCCc1cc(=O)oc2cc(OCc3nn[nH]n3)c(Cl)cc12`?
LYPLA1 inh: 22*; LYPLA2 counter: 17; procasp3 activ: 8; procasp7 counter: 3; PREPL inhibitor: -5; LYPLA1 conf: 21*

Results for Cc1c(C(=O)N(C)Cc2cccc(F)c2)oc2c(Cl)cccc12 ?
LYPLA1 inh: -2; LYPLA2 counter: 0; procasp3 activ: -2; procasp7 counter: -5; PREPL inhibitor: 3

What do the screens show for `COc1ccc(-c2noc3c2-c2nc(-c4ccc(Cl)cc4)sc2CC3)cc1`?
LYPLA1 inh: -2; LYPLA2 counter: -7; procasp3 activ: -6; procasp7 counter: -5; PREPL inhibitor: 0

Results for O=C(Nc1ccnn1C1CCN(C/C=C/c2ccccc2)CC1)c1cccc(F)c1 ?
LYPLA1 inh: -4; LYPLA2 counter: 6; procasp3 activ: 12; procasp7 counter: 7; PREPL inhibitor: -47

What do the screens show for `O=CN1CCN(C(=O)c2ccc(-c3nc4ccccc4s3)s2)CC1`?
LYPLA1 inh: 5; LYPLA2 counter: 17; procasp3 activ: 1; procasp7 counter: 2; PREPL inhibitor: 0

What do the screens show for `O=C1c2cccc3c(O)ccc(c23)C(=O)N1c1ccc(Cl)cc1`?
LYPLA1 inh: 20*; LYPLA2 counter: 33*; procasp3 activ: -13; procasp7 counter: -3; PREPL inhibitor: 29; LYPLA1 conf: 15*; LYPLA2 conf: 17

What do the screens show for `CCn1c(CSc2nccn2C)nc2cc(C(=O)O)ccc21`?
LYPLA1 inh: 26*; LYPLA2 counter: 26; procasp3 activ: -1; procasp7 counter: 1; PREPL inhibitor: 20; LYPLA1 conf: 24*

Results for CCC(=O)N1CCN(c2ccc(NC(=S)NC(=O)c3ccc(OC)c([N+](=O)[O-])c3)cc2)CC1 ?
LYPLA1 inh: 56*; LYPLA2 counter: 63*; procasp3 activ: 1; procasp7 counter: -11; PREPL inhibitor: 5; LYPLA1 conf: 70*; LYPLA2 conf: 81*

What do the screens show for `Clc1cccc(N2CCN(CCNc3nc4ccccc4n4cnnc34)CC2)c1`?
LYPLA1 inh: 17*; LYPLA2 counter: 67*; procasp3 activ: 1; procasp7 counter: 11; PREPL inhibitor: 24; LYPLA1 conf: 32*; LYPLA2 conf: 62*
